Screens (PubChem)
tolC growth inh = E. coli tolC mutant growth inhibition; E. coli BW25113 tolC mutant growth, OD615; growth inhibition, % at 10 µM (by protocol); 2.2% of 65,000 active;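 active means growth inhibition at or above a cutoff equal to the mean over every tested compound plus 3 SD, cut at about 60% in these data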;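 further: growth measured after 20 h incubation at 37 °C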
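Test system: tolC-deleted E. coli BW25113; medium: LB with kanamycin 50 µg/mL; compound: single-point testing at 10 µM; incubation: 20 h compound exposure of bacteria at 37 °C; signal: OD at 615 nm; evaluation: growth inhibition in percent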
CYP2C9 inhib = blocks human cytochrome P450 2C9; P11712; CYP2C9 Supersomes, luciferin-H conversion, luminescence; inhibition, % at 5 µM; 20% of 96,000 active;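 active means blocking of liver enzyme CYP2C9 beyond about 50% at 5 µM, limit read from the data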
Target sequence (P11712 whole entry, looked up): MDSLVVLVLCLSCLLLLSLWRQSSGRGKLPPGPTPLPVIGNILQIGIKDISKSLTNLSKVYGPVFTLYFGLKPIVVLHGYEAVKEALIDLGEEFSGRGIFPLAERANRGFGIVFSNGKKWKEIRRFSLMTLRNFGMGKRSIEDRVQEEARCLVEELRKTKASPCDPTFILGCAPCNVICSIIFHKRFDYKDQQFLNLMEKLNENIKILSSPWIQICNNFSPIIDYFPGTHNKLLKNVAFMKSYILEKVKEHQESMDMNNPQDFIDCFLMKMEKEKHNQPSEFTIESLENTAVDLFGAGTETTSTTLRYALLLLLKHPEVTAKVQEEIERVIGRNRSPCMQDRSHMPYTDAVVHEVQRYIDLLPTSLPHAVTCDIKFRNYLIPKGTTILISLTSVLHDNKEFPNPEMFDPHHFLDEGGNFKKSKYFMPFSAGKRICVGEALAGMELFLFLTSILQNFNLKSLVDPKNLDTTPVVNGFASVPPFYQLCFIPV
CYP2C19 inhib = blocks human cytochrome P450 2C19 | P33261 | inhibition, % at 5 µM | 21% of 96,000 active | CYP2C19 Supersomes, luciferin-H EGE luminescence, 30 min;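 active means CYP2C19 inhibition above a set limit at 5 µM in the primary screen, cut at about 50% in these data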
CYP2C19 activ = activators of human cytochrome P450 2C19; P33261; recombinant CYP2C19, luciferin-H EGE luminescence; active compounds read high; 0 = fully inhibited enzyme, 1 = untreated enzyme; activation factor at 5 µM; 96,000 tested, under 10 active;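 active means activation factor of at least 2 at 5 µM in the primary screen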
CYP2C9 act = activators of human CYP2C9; P11712; recombinant CYP2C9, luciferin-H conversion, luminescence; active compounds read high; factor 1 = untreated enzyme, 0 = blocked; activation factor at 5 µM; 1.4% of 96,000 active; AID 1024;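 active means activation factor of 2 or more for CYP2C9 at a 5 µM dose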
E coli WT exp = blocks growth of wild type E. coli BW25113; growth inhibition, % at 100 µM; 0.15% of 98,000 active; OD600 absorbance;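 active means growth inhibition above about 50% at one test dose, limit read from the data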;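 further: growth measured after 20 h incubation at 37 °C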
Each line names hits and unclear results; the compound was inactive in the other large screens. Hits are enriched below; roughly 29% of the tested compounds scored in any of these assays.

CCCCNC(=O)c1ccccc1NS(=O)(=O)c1ccc2c(c1)OCCO2	none
Cc1ccc(Cn2nnc3c(=O)n(CC(=O)NCc4ccc5c(c4)OCO5)cnc32)cc1	none (no result: CYP2C9 inhib, CYP2C19 inhib, CYP2C19 activ, CYP2C9 act, E coli WT exp)
COCCCN=C(c1ccco1)n1c(=S)nc(-c2ccco2)n(CCCOC)c1=S	CYP2C9 inhib 61
Cc1nc2ccccc2n1CCC(=O)Nc1cccc(F)c1	none
COc1ccccc1NC(=O)Cc1cccs1	none
CCOC(=O)N1CCN(C(=O)c2c(-c3ccccc3)noc2C)CC1	none
COc1ccc(NC(=O)CCc2nc(-c3ccc(C)cc3)no2)c(OC)c1	none
C=CCn1c(COc2ccc3c(c2)CCCC3)nnc1SCC(=O)Nc1cccc(SC)c1	CYP2C9 inhib 51 (no result: tolC growth inh)
O=C(Nc1ccc(Cl)cc1)C1CCCN(S(=O)(=O)c2cnc[nH]2)C1 (stereo not drawn)	CYP2C9 inhib 88, CYP2C19 inhib 90
COc1ccc(S(=O)(=O)N2CCC(NC(=O)OCc3c(Cl)cccc3Cl)CC2)cc1	none (no result: tolC growth inh)
CCCS(=O)(=O)N1CCCC(C(=O)NCCN(C)Cc2ccccc2)C1 (stereo not drawn)	none
CC(C)C(=O)NC(Nc1cccc2cccnc12)C(Cl)(Cl)Cl (stereo not drawn)	CYP2C9 inhib 63, CYP2C19 inhib 59 (no result: tolC growth inh)
Cc1cc(C)nc(NS(=O)(=O)c2ccc(NC(=O)c3ccc4c(c3)OCO4)cc2)n1	CYP2C9 inhib 52
CCOC(=O)CC(=O)CSc1nc2c(cc1C#N)CCC2	none (no result: tolC growth inh)
CCOC(=O)N1CCC(N(C(=O)Nc2cccc(OC)c2)C(C)CC)CC1 (stereo not drawn)	CYP2C19 inhib 56
N#C/C(C(=O)c1ccccc1)=C1/CCCCCN1	none
Oc1ccccc1-c1cc(C(F)(F)C(F)F)nc(-c2ccccc2)n1	none
Cn1c(=O)c2c(nc(SCc3ccccn3)n2C)n(C)c1=O	none (no result: E coli WT exp)
O=C(Oc1c(Cl)cc(Cl)c2cccnc12)c1ccco1	E coli WT exp 100 (no result: tolC growth inh)
c1ccc(-c2nnc(SCc3cn4ccsc4n3)o2)cc1	CYP2C19 inhib 69.3
CC(C)c1cc(N2CCN(C(=O)c3ccco3)CC2)n2c(nc3ccccc32)c1C#N	CYP2C9 inhib 73.5, CYP2C19 inhib 62.6
Cn1c(/C(C#N)=C(\O)COc2ccc3ccccc3c2)nc2ccccc21	none
CCC(CO)n1cnnc1-c1ccncc1 (stereo not drawn)	none
CCC(C)NS(=O)(=O)c1ccc(NC(=O)c2c(-c3ccccc3)noc2C)cc1 (stereo not drawn)	CYP2C9 inhib 62, CYP2C19 inhib 86
COC(=O)c1ccc(C2c3c(n[nH]c3C)C(=O)N2c2ccc(C)cc2)cc1 (stereo not drawn)	tolC growth inh 75, CYP2C9 inhib 63, CYP2C19 inhib 77
O=C(OCC(=O)c1c[nH]c2ccccc12)c1ccc(Br)o1	CYP2C19 inhib 65.8 (no result: tolC growth inh)
CCOc1ccccc1NC(=O)c1c(NC(=O)CNCc2ccco2)sc2c1CCC2	none (no result: E coli WT exp)
CC(c1ccccc1)N1CC(C(=O)NC2CCCC2)CC1=O (stereo not drawn)	none
COc1ccc(C(=O)Nn2c(SCc3ccc([N+](=O)[O-])cc3)nc3ccccc3c2=O)cc1	CYP2C9 inhib 84 (no result: tolC growth inh)
Cc1noc(C)c1COC(=O)CCCc1c[nH]c2ccccc12	CYP2C9 inhib 80.7, CYP2C19 inhib 93.4
N#CCSc1nnc(-c2ccccc2O)n1Cc1ccccc1	CYP2C19 inhib 50.6 (no result: tolC growth inh)
COC(=O)c1ccc(CSc2nnc3c(Cl)cc(Cl)cn23)o1	CYP2C19 inhib 82
CC1=NN(C(=O)c2cccc(Cn3nc(C)c([N+](=O)[O-])c3C)c2)C(O)(C(F)(F)F)C1 (stereo not drawn)	CYP2C9 inhib 70 (no result: tolC growth inh)
O=C(O)COCc1nc2ccccc2[nH]1	none
COc1ccc(S(=O)(=O)N2CCCC2C(=O)Nc2ccc(C)cc2)cc1 (stereo not drawn)	CYP2C9 inhib 54, CYP2C19 inhib 76
Cc1cc(NC(=O)CSc2nccn2-c2ccc(Cl)cc2)no1	CYP2C9 inhib 54, CYP2C19 inhib 81
O=C(CN1CCN(Cc2ccc3c(c2)OCO3)CC1)N1CCc2[nH]c3ccccc3c2C1	none
O=C(Cn1cccc1)N1CCN(c2ccc(F)cc2)CC1	CYP2C19 inhib 73
N#CCCN1CCN(S(=O)(=O)c2ccc(S(=O)(=O)NC3CCCC3)cc2)CC1	none
O=C(c1ccc(N2CCNCC2)cc1)c1cccnc1	none
COc1ccc(-c2nc(-c3cccs3)c(-c3cccs3)[nH]2)cc1OC	CYP2C9 inhib 81, CYP2C19 inhib 83 (no result: tolC growth inh)
C/C(N)=C(/C#N)C(=O)CSc1nnc(COc2ccccc2Cl)o1	none
O=C(O)CC(NC(=S)NCc1ccccc1)C(=O)O (stereo not drawn)	CYP2C9 inhib 62.5 (no result: tolC growth inh)
CS(=O)(=O)N(CC(=O)NCc1cccnc1)Cc1ccc(Cl)cc1	CYP2C9 inhib 54, CYP2C19 inhib 97
O=C1Nc2ccc(F)cc2C12SCCS2	CYP2C9 act 2.3 (no result: tolC growth inh)
CN(C)c1nc(Oc2ccc(=O)[nH]n2)nc(N2CCCCC2)n1	none
Cc1ccc(-n2c(=O)c3sccc3n(CC(=O)NCc3ccco3)c2=O)cc1F	none (no result: tolC growth inh)
COC(=O)c1cc(Br)c(=O)n(CCc2ccccc2)c1	CYP2C19 inhib 62
Cc1nc(SCc2ccccc2)c(C(F)(F)F)c(=O)[nH]1	none
NC(=O)C1CCN(C(=O)c2ccc(CS(=O)(=O)c3c(Cl)cccc3Cl)o2)CC1	none
Cc1cccc(N=C2Sc3nc4c(C)c(C)ccc4cc3CN2CCN2CCOCC2)c1	none (no result: tolC growth inh)
Cc1ccc(-n2c(=O)[nH]cc(C(=O)Nc3ccc4c(c3)OCO4)c2=O)cc1C	none (no result: E coli WT exp)
O=C(c1ccc([N+](=O)[O-])cc1)N(Cc1ccc(Br)cc1)N1C(=O)CCCC1=O	CYP2C19 inhib 73 (no result: tolC growth inh)
O=C(Nc1cnn(Cc2ccc(Cl)c(Cl)c2)c1)c1nc2ncccn2n1	none
CCOC(=O)c1[nH]c2ccc(OC)cc2c1NC(=O)CCN1CCCC(C)C1 (stereo not drawn)	none
Cc1ccc(N(Cc2ccco2)C(=O)c2cccc(S(=O)(=O)N(C)C)c2)cc1	none
O=[N+]([O-])c1ccc(Cl)c(/C=N/N2CCN(C3c4ccccc4-c4ccccc43)CC2)c1	none (no result: tolC growth inh)
O=C(Nc1ccccc1C(=O)Nc1ccc2c(c1)OCO2)c1cccs1	none (no result: tolC growth inh)
O=c1c2c3c(sc2n(CCN2CCCC2)c(=O)n1Cc1ccco1)CCCCC3	CYP2C9 inhib 52
CCC(=O)c1ccc(OCCn2cncn2)cc1	CYP2C9 inhib 67, CYP2C19 inhib 52
Cc1ccc(S(=O)(=O)N(CC(=O)NCc2ccco2)Cc2ccccc2F)cc1	CYP2C9 inhib 62
Cc1cccc(C)c1N(CC(=O)NN=C1CCCCCC1)S(C)(=O)=O	none (no result: tolC growth inh)
O=C(NC(NNc1ccc([N+](=O)[O-])cc1)(C(F)(F)F)C(F)(F)F)c1ccccc1Cl	CYP2C9 inhib 53 (no result: tolC growth inh)
COc1ccc(Cl)cc1C(=O)N(Cc1nc(-c2cccc(C)c2)no1)C(C)C	CYP2C19 inhib 88.0
Cc1ccc(C(=O)OCC(=O)Nc2ccccc2)cc1NC(=O)c1ccco1	none
CSc1cccc(NC(=O)c2ccc(Cl)nc2)c1	none (no result: tolC growth inh)
COCCOC(=O)c1c(C)nc(SCC(=O)Nc2cccc3ccccc23)c(C#N)c1-c1ccco1	CYP2C9 inhib 94 (no result: tolC growth inh)
